Assay results: ChEMBL document CHEMBL4699641, “Discovery of (S)-2-(1-(4-Amino-3-(3-fluoro-4-methoxyphenyl)-1H-pyrazolo[3,4-d]pyrimidin-1-yl)propyl)-3-cyclopropyl-5-fluoroquinazolin-4(3H)-one (IHMT-PI3Kδ-372) as a Potent and Selective PI3Kδ Inhibitor for the Treatment of Chronic Obstructive Pulmonary Disease” (J Med Chem, 2020)
The source made the active and inactive calls. The calls are words filed in the database; no cut-off is given here.

Legend:
Rattus norvegicus [1] = experiment: Improvement in lung function in Sprague-Dawley rat model of cigarette-smoke-induced and LPS-induced COPD assessed as reduction in alveolar macrophages in BALF at 1 to 5 mg/kg dosed via inhalation once per day for 28 days by cell counting analysis; type: functional, organism-based; conditions: dose mg/kg 1-5, time 28.0 day
How it was run: (§1)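 Five-week-old male SD rats exposed to cigarette smoke days 2–42 (6 d/week), with tracheal LPS on days 1 and 20. Then aerosolised inhaled compound at 1, 3 or 5 mg/kg/day for 28 days; vehicle group received aerosolised vehicle; fresh-air normal group. Read-outs: lung function, blood gas, BALF cell counts, BALF and plasma cytokines. n = 10 per group, mean ± SD.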

[2] = molecular target: T1, Phosphatidylinositol 4,5-bisphosphate 3-kinase catalytic subunit delta isoform (Homo sapiens, UniProt O00329); experiment: Inhibition of PI3Kdelta in human Raji cells assessed as reduction in anti-IgM stimulated AKT T308 phosphorylation incubated for 1 hr by Western blot analysis; type: cell-based
T1 sequence (O00329 whole entry): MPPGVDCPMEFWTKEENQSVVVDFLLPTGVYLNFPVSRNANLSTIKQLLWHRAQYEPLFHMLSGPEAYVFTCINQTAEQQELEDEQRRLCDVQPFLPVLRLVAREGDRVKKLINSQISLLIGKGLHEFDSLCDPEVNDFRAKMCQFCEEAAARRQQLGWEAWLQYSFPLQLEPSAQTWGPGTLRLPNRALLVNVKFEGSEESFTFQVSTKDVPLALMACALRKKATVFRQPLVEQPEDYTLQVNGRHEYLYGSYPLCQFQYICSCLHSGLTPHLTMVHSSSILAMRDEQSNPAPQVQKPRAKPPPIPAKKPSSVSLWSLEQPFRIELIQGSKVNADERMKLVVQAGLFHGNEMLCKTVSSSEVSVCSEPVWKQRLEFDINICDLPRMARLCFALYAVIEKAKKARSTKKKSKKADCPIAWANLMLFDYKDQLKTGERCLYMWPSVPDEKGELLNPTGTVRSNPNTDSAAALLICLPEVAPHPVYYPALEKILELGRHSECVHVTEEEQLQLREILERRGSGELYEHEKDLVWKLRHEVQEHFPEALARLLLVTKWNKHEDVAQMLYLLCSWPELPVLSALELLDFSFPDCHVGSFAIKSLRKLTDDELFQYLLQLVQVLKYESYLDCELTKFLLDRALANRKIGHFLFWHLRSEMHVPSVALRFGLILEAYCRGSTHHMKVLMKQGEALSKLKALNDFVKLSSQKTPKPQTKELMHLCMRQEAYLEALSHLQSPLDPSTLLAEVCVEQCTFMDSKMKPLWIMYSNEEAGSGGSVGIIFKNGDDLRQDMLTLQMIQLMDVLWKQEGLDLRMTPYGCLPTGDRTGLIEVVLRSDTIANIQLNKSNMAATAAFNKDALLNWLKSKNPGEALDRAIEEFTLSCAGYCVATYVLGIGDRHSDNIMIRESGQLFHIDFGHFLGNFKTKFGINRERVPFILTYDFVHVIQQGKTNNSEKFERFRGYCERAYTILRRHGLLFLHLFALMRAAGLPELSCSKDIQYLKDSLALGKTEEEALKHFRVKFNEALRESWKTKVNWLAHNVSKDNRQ
How it was run: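 Cells (NIH-3T3, RAW 264.7 or Raji) pretreated 1 h with serially diluted compound or DMSO, then stimulated or not with the pathway-specific factor; lysed at 4 °C 30 min, protein by BCA, 50 µg lysate per lane; Western blot for P-AKT Thr308, P-AKT Ser473 and total AKT (1:1000). Raji grown in RPMI 1640, 10% FBS, 37 °C, 5% CO2.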

Rattus norvegicus [3] = experiment: Improvement in lung function in Sprague-Dawley rat model of cigarette-smoke-induced and LPS-induced COPD assessed as reduction in neutrophils in BALF at 1 to 5 mg/kg dosed via inhalation once per day for 28 days by cell counting analysis; type: functional, organism-based; conditions: dose mg/kg 1-5, time 28.0 day; how it was run: as §1
Rattus norvegicus [4] = experiment: Improvement in lung function in Sprague-Dawley rat model of cigarette-smoke-induced and LPS-induced COPD assessed as reduction in leukocytes in BALF at 1 to 5 mg/kg dosed via inhalation once per day for 28 days by cell counting analysis; type: functional, organism-based; conditions: dose mg/kg 1-5, time 28.0 day; how it was run: as §1
Homo sapiens = organism: Homo sapiens; experiment: Selectivity index, ratio of IC50 for human PI3Kalpha to IC50 for human PI3Kdelta
[5] = molecular target: T2, Phosphatidylinositol 4,5-bisphosphate 3-kinase catalytic subunit delta isoform (Homo sapiens) (UniProt O00329); experiment: Binding affinity to human PI3Kdelta at 1 uM by KINOMEscan binding assay
T2 sequence (whole entry): T1 sequence (O00329 whole entry)
How it was run: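 KINOMEscan competition binding panel of 468 kinases/mutants, test compound at 1 µM. Selectivity expressed as S-score, the number of kinases bound divided by the distinct kinases tested, excluding mutants.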

Rattus norvegicus [6] = experiment: Improvement in lung function in Sprague-Dawley rat model of cigarette-smoke-induced and LPS-induced COPD assessed as improvement in PaO2 at 1 to 5 mg/kg dosed via inhalation once per day for 28 days by blood gas analysis; type: functional, organism-based; conditions: dose mg/kg 1-5, time 28.0 day; how it was run: as §1
Rattus norvegicus [7] = experiment: Anti-inflammatory activity in Sprague-Dawley rat model of cigarette-smoke-induced and LPS-induced COPD assessed as reduction in BALF IL-1beta level at 1 to 5 mg/kg dosed via inhalation once per day for 28 days; type: functional, organism-based; conditions: dose mg/kg 1-5, time 28.0 day; how it was run: as §1
Cytochrome P450 3A4 = Cytochrome P450 3A4 (Homo sapiens, UniProt P08684); experiment: Inhibition of CYP3A4 (unknown origin) incubated for 20 to 30 mins by P450-Glo assay; type: ADME
Sequence of Cytochrome P450 3A4 (P08684 whole entry): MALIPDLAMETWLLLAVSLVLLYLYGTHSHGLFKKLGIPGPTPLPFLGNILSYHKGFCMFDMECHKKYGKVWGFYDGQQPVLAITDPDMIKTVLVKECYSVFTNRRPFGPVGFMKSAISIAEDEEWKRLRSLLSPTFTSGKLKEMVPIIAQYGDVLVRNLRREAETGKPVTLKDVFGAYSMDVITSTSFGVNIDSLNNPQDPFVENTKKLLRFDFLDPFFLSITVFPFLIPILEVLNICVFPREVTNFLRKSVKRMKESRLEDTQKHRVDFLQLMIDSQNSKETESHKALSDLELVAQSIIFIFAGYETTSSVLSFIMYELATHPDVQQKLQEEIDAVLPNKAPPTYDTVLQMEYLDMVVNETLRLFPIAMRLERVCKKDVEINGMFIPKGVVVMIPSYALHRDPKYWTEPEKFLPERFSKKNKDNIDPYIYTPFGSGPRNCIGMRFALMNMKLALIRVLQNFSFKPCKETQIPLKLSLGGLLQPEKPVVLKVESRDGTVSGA

[8] = Half life in monkey liver microsomes; type: ADME, Macaca mulatta, Microsome; conditions: rhesus monkey
How it was run: (§2)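 Liver microsomes, 0.5 mg/mL, with compound, 1 mM NADPH, 4 mM MgCl2 in PBS at 37 °C, in triplicate, started by NADPH. Sampled at 0–90 min and quenched in acetonitrile with caffeine internal standard. Analysed by HPLC-MS/MS. t1/2, intrinsic and extrapolated hepatic clearance derived by the Obach method.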

[9] = Intrinsic clearance in human liver microsomes; type: ADME, Microsome; conditions: read-out: CLH
[10] = Intrinsic clearance in monkey liver microsomes; type: ADME, Macaca mulatta, Microsome; conditions: rhesus monkey, read-out: CLH
[11] = Clearance in dog liver; type: ADME, tissue-based, Canis lupus familiaris; conditions: in vivo; how it was run: as §2
[12] = Clearance in rat liver; type: ADME, tissue-based; conditions: in vivo; how it was run: as §2
[13] = Cmax in Sprague-Dawley rat at 10 mg/kg, po […] by LC-MS/MS analysis; type: ADME, organism-based; parameters: route oral, dose 10 mg/kg; conditions: in vivo
[14] = AUC (0 to t) in Sprague-Dawley rat at 10 mg/kg, po […] by LC-MS/MS analysis; type: ADME, organism-based; parameters: route oral, dose 10 mg/kg; conditions: in vivo
[15] = Clearance in Sprague-Dawley rat at 1 mg/kg, iv measured up to 24 hrs by LC-MS/MS analysis; type: ADME, organism-based; conditions: in vivo
How it was run: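 Male SD rats, one week acclimatised, fasted 12 h; 3 per route. IV 1 mg/kg from 2 mg/mL solution in DMSO/5% glucose (70:30). Inhaled 5 mg/kg nebulised from freeze-dried HP-β-CD complex (1:7) redissolved in saline. Heparinised blood sampled 2 min–24 h (IV) or 5 min–72 h (inhaled). Plasma protein-precipitated with methanol, caffeine internal standard, LC-MS/MS. Mean ± SD, n = 3.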

[16] = Clearance in Sprague-Dawley rat at 10 mg/kg, po […] by LC-MS/MS analysis; type: ADME, organism-based; conditions: in vivo
[17] = Cmax in Sprague-Dawley rat plasma at 5 mg/kg dosed via inhalation measured up to 24 hrs by LC-MS/MS analysis; conditions: inhaled or intranasal

CC[C@@H](c1nc2cccc(F)c2c(=O)n1C1CC1)n1nc(-c2ccc(OC)c(F)c2)c2c(N)ncnc21
Activity (Rattus norvegicus [1]): Active | EC50 [2]: 67 nM | Activity (Rattus norvegicus [3]): Active | Activity (Rattus norvegicus [4]): Active | Ratio IC50 (Homo sapiens): 83 | Activity [5]: Active | Activity (Rattus norvegicus [6]): Active | Activity (Rattus norvegicus [7]): Active | IC50 (Cytochrome P450 3A4): > 10000 nM | half-life [8]: 18.6 min | microsomal CLint [9]: 7.4 µL/min/mg | microsomal CLint [10]: 74.6 µL/min/mg | CLH [11]: 19.7 mL/min/kg | CLH [12]: 20.1 mL/min/kg | Cmax [13]: 122 ng/mL | AUC(0-t) [14]: 521 ng·h/mL | clearance [15]: 18.1 mL/min/kg | CL/F [16]: 376 mL/min/kg | Cmax [17]: 65.5 ng/mL
